High-throughput results deposited in PubChem BioAssay by several laboratories.
A selection: hits, their analogues and other compounds. The true share with any hit is near 4.9%.
STAT3 act – increases IL-6 driven STAT3 reporter signal | U3A cells, IL-6 STAT3-luciferase reporter, luminescence; 100% = signal with IL-6 EC80 alone | 190,000 tested, 0.91% active | activation (% of control), % at 5.6 µM;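 active means activation above the screen-wide mean of compound activation plus 3 SD, cut at about 130% in these data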;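 further: 0% = background luminescence of wells with medium and substrate only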
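Material: STAT3-luciferase reporter U3A cells; Probe or stimulus: IL-6 (33 ng/mL); Incubation: compound pre-incubation 1 h before IL-6, then 6 h stimulation at 37 °C; Technique: luminescence from STAT3-driven luciferase reporter; Evaluation: % activation versus median of IL-6-stimulated wells; Controls: IL-6-only high control.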
STAT1 act – increases IFN-gamma driven STAT1 reporter signal | NIH 3T3 STAT1-luciferase reporter, luminescence; 100% = IFN-gamma alone, no compound | activation (% of control), % at 5.5 µM | 200,000 tested, 2.6% active | AID 932;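 active means activation above the screen-wide mean activation plus 3 SD, cut at about 130% in these data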;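 further: raw ratio to IFN-gamma control signal so 100% means no change and 0% no light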
APP 5'UTR act – activates APP 5'UTR luciferase reporter | SH-SY5Y APP 5'UTR luciferase reporter, luminescence; zero percent = DMSO vehicle wells | activation, % at 2 µM | 190,000 tested, 1% active;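 active means activation above a set limit, based on mean plus 3 SD of controls, cut at about 140% in these data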
NF-kB neuron act – compounds increasing NF-kB expression in human neuronal cells | NF-kB reporter expression; hits give high values | fold change at 12.5 µM | 190,000 tested, 1.6% active; in the data active means fold change above about 3.3
STAT1 blocker – STAT1 signaling inhibition | NIH 3T3 STAT1-luciferase reporter, IFN-gamma, luminescence | inhibition, % at 5.5 µM | 200,000 tested, 0.35% active | AID 920;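 active means inhibition above a set limit, the mean inhibition across all tested compounds plus 3 SD, cut at about 34% in these data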;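 further: 0% = IFN-gamma with DMSO and 100% = IFN-gamma with 300 µM nifuroxazide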
STAT3 inh – inhibitors of IL-6 induced STAT3 signaling. U3A cells, IL-6 STAT3-luciferase reporter, luminescence; host cell line lacks STAT1. inhibition, % at 5.5 µM. 190,000 tested, 0.89% active. AID 862;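 active means inhibition above the mean inhibition across all screened compounds plus 3 SD, cut at about 44% in these data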;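 further: 0% = DMSO only wells and 100% = 100 µM nifuroxazide control wells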
* = called active by the depositor; . = no result given.

SMILES | STAT3 act | STAT1 act | APP 5'UTR act | NF-kB neuron act | STAT1 blocker | STAT3 inh
CCOC(=O)c1cn2c(C)cccc2n1 | 100 | 99 | 17 | 1.1 | 0 | 2
C#CCCCCCCC#CCN(C)C | 97 | 102 | -7 | 1.3 | -2 | 12
O=C(Nc1ccc(-c2cn3ccccc3n2)cc1)c1cccs1 | 87 | 134* | 136* | 2.2 | -37 | 20
Nc1nnnn1/N=C/c1cccc(O)c1 | 130 | 104 | -3 | 1.1 | -5 | -22
COc1ccc(-n2nnnc2S(=O)(=O)CC(=O)N2CCCCC2)cc1 | 82 | 67 | -16 | 0.54 | 36* | 29
COc1ccc(-n2ncc(N(C)n3cccc3)c(Cl)c2=O)cc1 | 101 | 134* | 133 | 3.7* | -37 | 5
Cc1ccc(SCC(=O)Nc2cccc(-c3nnc(-c4ccco4)o3)c2)cc1 | 100 | 134* | 56 | 1.6 | -38 | 5
COc1cc(CNCCN(C)C)c(Br)cc1OC1CCCC1 | 100 | 97 | -14 | 1 | 3 | 11
Clc1ccc(-c2cn3cccnc3n2)cc1 | 86 | 133* | 16 | 2.3 | -35 | 16
Cc1ccc(NC(=O)CSC2=NN3CCCC(=O)N=C3S2)c(C)c1 | . | 98 | 13 | 3.3* | 1 | .
O=C(O)c1cc(N/N=C/c2cccs2)ccc1Cl | 130 | 108 | 152* | 1.9 | -12 | -30
COc1cc(/C=N/N=C2/NC(=O)C(CC(=O)O)S2)ccc1OCc1ccc(Cl)cc1 (configuration not stated) | 107 | 130* | 84 | 2.5 | -33 | -6
Cn1c(CNc2ccccc2)nc2ccccc21 | 111 | 132* | 79 | 2.9 | -36 | -12
CCn1c(O)c(C2=c3ccccc3=NC2=O)c2cc(Br)ccc21 | 134* | 97 | -2 | 1.1 | 1 | -35
Cc1cc(C)nc(NS(=O)(=O)c2ccc(NC(=O)c3cccs3)cc2)n1 | 107 | 93 | -9 | 0.99 | 3 | -7
Oc1ccc(-c2csc(Nc3ncccn3)n2)cc1 | 83 | 146* | 173* | 9.1* | -49 | 24
CN(C)c1ccc(C2=NOC(CN3C(=O)c4ccccc4S3(=O)=O)C2)cc1 (configuration not stated) | 99 | 147* | 93 | 3.4* | -52 | 5
O=C(COC(=O)CNS(=O)(=O)c1ccc2ccccc2c1)Nc1ccccc1Sc1ccccc1 | 100 | 98 | 10 | 0.98 | 2 | 0
Cc1ccccc1NC(=O)N1CCCC(c2nc(-c3ccc(F)cc3)no2)C1 (configuration not stated) | 88 | 103 | 14 | 1.1 | -4 | 19
C=CCN1CCN(C(CCC)c2nnnn2Cc2ccco2)CC1 (configuration not stated) | 101 | 104 | -5 | 1.2 | -6 | 5
Cc1ccc(/C=C/C(=O)C2C(=O)c3ccccc3C2=O)cc1 | 54 | 69 | 57 | 2.4 | 34 | 60*
O=C(N/N=C\c1cccc(OC(=O)c2ccco2)c1)c1ccc2c(c1)OCO2 | 64 | 118 | 83 | 5.1* | -21 | 43
COc1ccc(Cl)cc1NC(=O)c1cnc2sccn2c1=O | 99 | 104 | 20 | 1.5 | -3 | 1
COc1ccccc1C(=O)Nc1nc(-c2ccc3c(c2)OCCO3)cs1 | 80 | 105 | 1 | 1 | -6 | 28
Cc1ccc(C(=O)NC2CCc3ccccc3C2=O)cc1 (configuration not stated) | 97 | 141* | 156* | 3.9* | -43 | 5
SMILES | STAT3 act | STAT1 act | APP 5'UTR act | NF-kB neuron act | STAT1 blocker | STAT3 inh
OC(COc1ccc(CN2CCCCO2)cc1)CN1CCCCC1 (configuration not stated) | 99 | 97 | 0 | 1.1 | 2 | 6
N/C(=N\OC(=O)c1ccccc1Cl)c1ccccn1 | 46 | 31 | 123 | 0.88 | 78* | 69*
COc1ccc(C)cc1NC(=S)NNC(=O)c1c(Br)cnn1C | 98 | 100 | 11 | 1.1 | -2 | 9
O=c1c2cnn(-c3ccccc3)c2nc(-c2ccco2)n1-c1ccccc1 | 78 | 103 | 11 | 0.45 | -4 | 30
Cc1ccc(C(O)(COC(=O)C(C)C)COC(=O)C(C)C)c(O)c1 | . | 97 | -12 | 1.2 | 2 | .
O=C(c1cc(N2C(=O)C3C4CCC(C4)C3C2=O)ccc1Cl)N1CCN(c2ccccc2F)CC1 (configuration not stated) | 101 | 104 | 10 | 1.1 | -5 | -4
